Measurements taken from ChEMBL document CHEMBL4837188, “Identification of Novel Tricyclic Benzo[1,3]oxazinyloxazolidinones as Potent Antibacterial Agents with Excellent Pharmacokinetic Profiles against Drug-Resistant Pathogens” (J Med Chem, 2021).
Values after ≈ are worked out from the molar mass of the structure shown.

Assays:
[1] = Metabolic stability in pooled human liver microsomes incubated for 30 mins by LC-MS analysis; format: ADME, Microsome; details: read-out: Stabilty
Summary of the method: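 Microsomes from male CD-1 mouse or pooled human, 1 mg/mL protein in 0.05 M phosphate buffer pH 7.4. Compound at final 0.1 μM with DMSO cosolvent. Incubated at 37 °C with 1 mM NADPH, or with buffer in place of NADPH. Sampled at 0 and 30 min and quenched with acetonitrile. LC−MS measurement; substrate remaining at 30 min normalized to time zero.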

[2] = tested on: Mycobacterium tuberculosis; experiment: Antitubercular activity against Mycobacterium tuberculosis H37Rv assessed as inhibition of bacterial growth incubated for 7 days by MABA; format: functional; details: Mycobacterium tuberculosis, H37Rv, 168 h, time 7 day; read-out: MIC
Summary of the method: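 Microplate alamar blue assay. H37Rv or clinical isolates were grown to late log phase in 7H9 broth with glycerol, Tween 80 and ADC, then 2 × 10⁵ CFU added to two-fold dilutions. Final range 32–0.5 μg/mL, lowered to 2–0.016 μg/mL for active compounds. 37 °C, 7 days, then alamar blue 16 h. Fluorescence 530/590 nm. MIC is the lowest concentration giving ≥90% reduction; INH and RFP were controls.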

[3] = tested on: Staphylococcus aureus; experiment: Antibacterial activity against Staphylococcus aureus ATCC 29213 assessed as inhibition of bacterial growth incubated for 18 hrs by broth microdilution method; format: functional
Summary of the method: (§1)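 Broth microdilution in 96-well plates. Media: cation-adjusted Mueller−Hinton broth for S. aureus, brain heart infusion for VRE, Mueller−Hinton broth for the other strains. Incubated at 37 °C for 18 h, then A600 read. Percent growth inhibition calculated against 1% DMSO vehicle.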

[4] = tested on: Enterococcus; experiment: Antibacterial activity against vancomycin resistant Enterococcus assessed as bacterial growth inhibition after 18 hrs by broth microdilution method; format: functional
[5] = tested on: Enterococcus faecalis; experiment: Antibacterial activity against Enterococcus faecalis ATCC 29212 assessed as bacterial growth inhibition after 18 hrs by broth microdilution method; format: functional; summary of the method: as §1
[6] = tested on: Enterococcus faecium; experiment: Antibacterial activity against Enterococcus faecium ATCC 49624 assessed as bacterial growth inhibition after 18 hrs by broth microdilution method; format: functional; summary of the method: as §1
[7] = tested on: Enterococcus faecium; experiment: Antibacterial activity against linezolid resistant Enterococcus faecium 13549 assessed as bacterial growth inhibition after 18 hrs by broth microdilution method; format: functional
[8] = Inhibition of mitochondrial protein synthesis in […] H9C2 cells after 5 days by ELISA; format: functional, cell-based; details: Rattus norvegicus, H9c2, 120 h
Summary of the method: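 H9C2 cells in DMEM with 10% FBS, glutamine and NEAA, seeded at 1500 cells/well. After 18 h, compounds added at final 200 to 0.03 μM in nine 3-fold steps, then 5 days at 37 °C, 5% CO2. Negative control 0.5% DMSO. Mitochondrial protein synthesis read by MitoBiogenesis In-Cell ELISA; IC50 fitted.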

[9] = Elimination half life in BALB/c mouse at 1 mg/kg, iv measured upto 24 hrs by LC-MS/MS analysis; format: ADME, organism-based; details: in vivo, read-out: beta t1/2 (converted)
Summary of the method: (§2)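 Female BALB/c mice, 16−21 g, three per route. Oral dosing at 10 mg/kg as a 5 mg/mL suspension in 0.5% carboxymethyl cellulose. IV dosing at 1 mg/kg as a 1 mg/mL solution in 10% DMSO/50% PEG400/40% water. Blood sampled 15 min to 24 h after oral dosing and 5 min to 24 h after iv. LC/MS/MS quantification in ESI positive mode. Noncompartmental analysis; F = (AUCpo×dose_iv)/(AUCiv×dose_po)×100%.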

[10] = Tmax in BALB/c mouse at 10 mg/kg, po measured upto 24 hrs by LC-MS/MS analysis; format: ADME, organism-based; details: in vivo; summary of the method: as §2
[11] = Cmax in BALB/c mouse at 10 mg/kg, po measured upto 24 hrs by LC-MS/MS analysis; format: ADME, organism-based; set-up: route oral, dose 10 mg/kg, time <=24; details: in vivo; summary of the method: as §2
[12] = AUC (0 to t) in BALB/c mouse at 1 mg/kg, iv measured upto 24 hrs by LC-MS/MS analysis; format: ADME, organism-based; set-up: route intravenous, dose 1 mg/kg, time <=24; details: in vivo; summary of the method: as §2
[13] = AUC (0 to t) in BALB/c mouse at 10 mg/kg, po measured upto 24 hrs by LC-MS/MS analysis; format: ADME, organism-based; set-up: route oral, dose 10 mg/kg, time <=24; details: in vivo; summary of the method: as §2
[14] = AUC (0 to infinity) in BALB/c mouse at 10 mg/kg, po measured upto 24 hrs by LC-MS/MS analysis; format: ADME, organism-based; set-up: route oral, dose 10 mg/kg, time <=24; details: in vivo; summary of the method: as §2
[15] = MRT (0 to infinity) in BALB/c mouse at 1 mg/kg, iv measured upto 24 hrs by LC-MS/MS analysis; format: ADME, organism-based; details: in vivo; summary of the method: as §2
[16] = MRT (0 to infinity) in BALB/c mouse at 10 mg/kg, po measured upto 24 hrs by LC-MS/MS analysis; format: ADME, organism-based; details: in vivo; summary of the method: as §2
[17] = Clearance in BALB/c mouse at 1 mg/kg, iv measured upto 24 hrs by LC-MS/MS analysis; format: ADME, organism-based; details: in vivo; summary of the method: as §2

Question: Which remaining at 0.5 h [1] does the source give for `CC(=O)NC[C@@H]1OC(=O)N2Cc3cc(-c4ccc(C#N)nc4)c(F)cc3O[C@@H]12` here?
Answer: Its remaining at 0.5 h is 106%.

Question: And the MIC [2]?
Answer: Its MIC is 0.4 µg/mL (≈ 1.05 µM).

Question: What about the MIC [3] of the same molecule?
Answer: The MIC was 0.125 µg/mL (≈ 0.327 µM).

Question: What about the MIC [4] of the same molecule?
Answer: Its MIC is 0.25 µg/mL (≈ 0.654 µM).

Question: And the MIC [5]?
Answer: The MIC was 0.5 µg/mL (≈ 1.31 µM).

Question: And the MIC [6]?
Answer: The MIC was 1 µg/mL (≈ 2.62 µM).

Question: What about the MIC [7] of the same molecule?
Answer: Its MIC is 2 µg/mL (≈ 5.23 µM).

Question: And the IC50 [8]?
Answer: The IC50 was 1630 nM.

Question: What about the half-life [9] of the same molecule?
Answer: Its half-life is 245 min.

Question: What about the Tmax [10] of the same molecule?
Answer: The Tmax was 1.33 h.

Question: And the Cmax [11]?
Answer: The Cmax was 10300 ng/mL.

Question: And the AUC(0-t) at 24 h [12]?
Answer: The AUC(0-t) at 24 h was 6080 ng·h/mL.

Question: And the AUC(0-t) at 24 h [13]?
Answer: Its AUC(0-t) at 24 h is 77600 ng·h/mL.

Question: What about the AUC(0-inf) [14] of the same molecule?
Answer: The AUC(0-inf) was 78700 ng·h/mL.

Question: What about the MRT inf [15] of the same molecule?
Answer: The MRT inf was 4.71 h.

Question: What about the MRT inf [16] of the same molecule?
Answer: The MRT inf was 5.86 h.

Question: And the clearance [17]?
Answer: The clearance was 2.71 mL/min/kg.
